# Assay outcomes as filed in PubChem.
# This is a sample that favours compounds with a hit; in the whole collection about 1.5% have one here.
# PG9 binder: PG9 antibody binding by small molecule. TR-FRET gp120-PG9 antibody binding. 0.43% of 360,000 active. inhibition, % at 6.7 µM; in the data active = inhibition above about 8.5%
# NR2E3 ag-1: agonists of human nuclear receptor NR2E3; 0.12% of 320,000 active; Q9Y5X4; inhibition of corepressor binding, % at 4.78 µM; GST-NR2E3/biotin-RetCOR TR-FRET, 1536-well;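 active = percent inhibition above the cutoff of mean plus 3 SD of all tested compounds, set per screening campaign, cut at about 20% in these data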;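 also: 0% = DMSO wells and 100% = biotin wells as full block of FRET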
#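 System: GST-tagged NR2E3 plus biotinylated RetCOR corepressor; Amount: 1.35 nM GST-tagged NR2E3 final; Dosing: single nominal compound dose of 4.8 µM; Schedule: 5 h incubation at 4 °C; Technique: TR-FRET with europium anti-GST and streptavidin-D2, 340 nm excitation; Controls: biotin wells as high control, 0.6% DMSO wells as low control.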
# NR2E3 ag-2: human photoreceptor-specific nuclear receptor agonism; Q9Y5X4; CHO-S Gal4-NCOR/VP16-NR2E3 two-hybrid, luciferase; inhibition of corepressor binding, % at 3.98 µM; 0.35% of 360,000 active; AID 602229;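 active = inhibition above the mean of all tested compounds plus 3 SD, cut at about 70% in these data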;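 also: 0% = DMSO with NR2E3 transfected cells and 100% = cells lacking NR2E3 construct; higher means lower luciferase signal from less NR2E3 corepressor binding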
# Rev-erbA mod: modulates human Rev-erb alpha binding to DNA | P20393 | Rev-erbα–FITC-DNA binding, fluorescence polarization, 90 min | activity, % at 10 µM | 0.79% of 370,000 active;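 active = activity above about 14%, limit read from the data; passing the limit was not always enough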;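 also: 0% = DMSO wells with 35 nM protein and 100% = DMSO wells with 750 nM protein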
# Target sequence (P20393 whole entry, looked up): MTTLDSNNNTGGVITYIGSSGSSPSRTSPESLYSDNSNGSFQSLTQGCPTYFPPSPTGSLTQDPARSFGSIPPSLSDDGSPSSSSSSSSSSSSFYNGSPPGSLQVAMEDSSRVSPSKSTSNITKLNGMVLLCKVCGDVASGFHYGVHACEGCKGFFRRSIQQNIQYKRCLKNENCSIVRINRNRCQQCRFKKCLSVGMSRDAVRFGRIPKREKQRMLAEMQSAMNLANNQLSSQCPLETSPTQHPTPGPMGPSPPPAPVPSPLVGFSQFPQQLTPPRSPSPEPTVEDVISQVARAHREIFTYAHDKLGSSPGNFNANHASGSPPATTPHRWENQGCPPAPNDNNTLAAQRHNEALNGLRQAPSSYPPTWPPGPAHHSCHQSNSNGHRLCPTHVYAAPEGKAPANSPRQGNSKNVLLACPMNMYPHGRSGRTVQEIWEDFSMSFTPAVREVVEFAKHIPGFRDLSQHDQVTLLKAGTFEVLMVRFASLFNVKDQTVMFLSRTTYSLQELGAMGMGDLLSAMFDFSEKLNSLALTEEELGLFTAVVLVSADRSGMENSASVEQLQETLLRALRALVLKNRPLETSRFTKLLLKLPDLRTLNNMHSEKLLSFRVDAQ
# NR2E3 ag confirm: confirmation of human NR2E3 agonists. shares compounds with NR2E3 ag-2. CHO-S mammalian two-hybrid NR2E3-NCOR, luciferase luminescence. inhibition, % at 3.98 µM. 51% of 2,300 active;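 active = average inhibition above a cutoff equal to the mean inhibition of all tested compounds plus one SD, cut at about 70% in these data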;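 also: 0% = DMSO in NR2E3 cells and 100% = DMSO in cells lacking NR2E3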
# GAL4-VP16 luc: counter-screen for NR2E3 agonists: GAL4-VP16 reporter inhibitors. shares compounds with NR2E3 ag-2. CHO-S GAL4-VP16 luciferase reporter, luminescence. inhibition, % at 3.98 µM. 29% of 2,300 active;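 active = mean inhibition above a cutoff equal to the average over all tested compounds plus one standard deviation, cut at about 70% in these data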;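 also: luciferase from a UAS reporter driven by GAL4-VP16 transactivation; 0% = DMSO with VP16-transfected cells and 100% = DMSO with cells lacking VP16; higher means less reporter light so more repression of VP16 activity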
# Starred values were filed as active, the others as inactive; x = no result shown.
SMILES,PG9 binder,NR2E3 ag-1,NR2E3 ag-2,Rev-erbA mod,NR2E3 ag confirm,GAL4-VP16 luc
O=C1NC2C(=CC(O)C(O)C2O)c2cc3c(cc21)OCO3 (stereo unspecified),0,x,100*,2,100*,97*
CCCC(C)C1(CC)C(=O)N=C(S)NC1=O (stereo unspecified),x,x,x,-3,x,x
CCOc1ccc(-c2c(C)n(-c3ccc(OCC)cc3)c3[n+]2CCCCC3)cc1,-2,1,64,-2,97*,60
C[N+]1(C)C2CC(OC(=O)[C@@H](CO)c3ccccc3)CC1C1OC12 (stereo partly specified),x,x,x,-5,x,x
CC(C)(O)C(Cl)(Cl)Cl,x,x,x,-2,x,x
OCC(O)[C@H]1O[C@@H]2O[C@H](C(Cl)(Cl)Cl)O[C@@H]2[C@H]1O (stereo partly specified),x,x,x,-4,x,x
O=c1c(C=NCCN2CCNCC2)c(O)n(C2CCCCC2)c(=O)n1C1CCCCC1,x,5,2,x,x,x
O=C1NC2C(O)C(O)C(O)C(O)C2c2cc3c(c(O)c21)OCO3 (stereo unspecified),0,x,99*,7,98*,99*
CN1C[C@H](C(=O)N[C@]2(C)C[C@@]3(O)C4CCCN4C(=O)[C@H](Cc4ccccc4)N3C2=O)C=C2c3cccc4[nH]cc(c34)C[C@H]21 (stereo partly specified),x,x,x,5,x,x
CC(C)CC(NC(=O)CCCNC(=O)CCC(=O)OC1O[C@H]2OC3(C)CC[C@H]4[C@H](C)CCC(C1C)C24OO3)C(=O)O (stereo partly specified),0,-3,94*,3,91*,74*
O=c1cccc2n1C[C@H]1CNC[C@H]2C1,x,x,x,-2,x,x
Cc1nc2ccc(P(=O)(O)O)cc2s1,x,1,x,x,x,x
O=c1cc(C(F)(F)F)c2cc3c4c(c2o1)CCCN4CCC3,2,2,-20,0,x,x
CCOc1ccc(-n2c(-c3ccoc3)nc3ccccc3c2=O)cc1,-1,-1,-14,0,x,x
CC(C)(C)CC(C)(C)c1ccc(O)cc1,x,x,x,10,x,x
O=c1[nH]c(=S)[nH]c(O)c1N=Nc1ccc2c(c1)OCO2,-16,-8,-12,7,x,x
O=C1Nc2ccccc2/C1=C/c1nc2ccccc2c(=O)n1-c1ccc(O)cc1,0,1,-41,-2,x,x
CC(=O)O[C@H]1C[C@H](O[C@H]2[C@@H](O)C[C@H](O[C@H]3[C@@H](O)C[C@H](O[C@H]4CC[C@@]5(C)C(CCC6C5C[C@@H](O)[C@]5(C)[C@@H](C7=CC(=O)OC7)CC[C@]65O)C4)O[C@@H]3C)O[C@@H]2C)O[C@H](C)[C@H]1O[C@@H]1O[C@H](CO)[C@@H](O)[C@H](O)[C@H]1O (stereo partly specified),x,x,x,0,x,x
Cn1nc(-c2ccc(OCC(=O)N3CCN(Cc4ccccc4)CC3)cc2)c2ccccc2c1=O,-2,-5,71*,2,68,59
COC(=O)C[C@]1(C(=O)OC)CN(C#N)N(c2ccc(Cl)cc2)C12c1ccccc1-c1ccccc12,1,2,89*,3,80*,21
CN(C)c1ccc(-[n+]2c(-c3ccccc3)cc(-c3ccccc3)cc2-c2ccccc2)cc1,1,x,51,1,96*,65
CCOC(=O)[C@]12Cc3cc(Cl)ccc3[C@H]1N(C)C(=O)c1ccccc12,-1,x,-18,-3,x,x
CCCC(C)C1(CC)C(=O)NC(=O)NC1=O (stereo unspecified),x,x,x,-8,x,x
COc1cccc(C(c2nnnn2-c2ccc3c(c2)OCCO3)N2CCC(n3c(=O)[nH]c4ccccc43)CC2)c1OC (stereo unspecified),-2,x,53,-1,21,25
CCCCn1c(NC(=O)c2ccc(Br)o2)c(C(=O)OCC)c2nc3ccccc3nc21,-2,30*,-9,-5,x,x
SMILES,PG9 binder,NR2E3 ag-1,NR2E3 ag-2,Rev-erbA mod,NR2E3 ag confirm,GAL4-VP16 luc
COc1ccc(-n2c(/C=C3\C(=O)Nc4ccccc43)nc3ccccc3c2=O)cc1,-1,2,-5,1,x,x
C[n+]1c(-c2ccccc2)c2cc(N)ccc2c2ccc(N)cc21,-18,-5,14,-22,x,x
CCCC1(CCC)C(=O)NC(=Nc2ccc(C)cc2)NC1=O,0,0,x,-2,x,x
C[C@H]1C[C@@H](C)C(=O)[C@@H]([C@H](O)CC2CC(=O)NC(=O)C2)C1,1,0,101*,4,100*,94*
Oc1cc(Cl)c(Cl)c(Cl)c1Cl,-1,x,74*,4,66,75*
CC1CC(C)CC(C)C(O)C(C#N)=CC=CCC(C2CCCC2C(=O)O)OC(=O)CC(O)C(C)C1 (stereo unspecified),1,x,102*,-7,101*,100*
CN1C2CCC1/C(=C/c1ccccn1)C(=O)/C2=C\c1ccccn1,-1,4,88*,-1,100*,26
Oc1cc(Cl)c(Cl)cc1Cl,-1,x,x,-7,x,x
C[C@H]1[C@H](OC(=O)CCC(=O)NCc2ccc(C(=O)O)cc2)O[C@@H]2O[C@@]3(C)CC[C@H]4[C@H](C)CC[C@@H]1C24OO3,x,-2,93*,x,x,x
C#C[C@]1(O)C=C[C@H]2[C@@H]3CCC4=CC(=O)CC[C@@H]4[C@H]3CC[C@@]21CC,x,x,x,-1,x,x
CN(Cc1cccc(-c2ccncc2)c1)C(=O)Oc1ccc([N+](=O)[O-])cc1,x,x,90*,x,81*,74*
C[C@H]1CCC/C=C/[C@@H]2C[C@H](O)C[C@H]2[C@@H](O)/C=C/C(=O)O1,-2,x,86*,-7,98*,64
O=c1n(Cl)c(=O)n(Cl)c(=O)n1Cl,x,x,x,0,x,x
O=c1[nH]c(O)c(N=Nc2ccc3c(c2)OCCO3)c(=O)[nH]1,-8,-2,69,22,42,37
N#Cc1c(/N=C/c2ccc(O)cc2O)sc2c1C1CCN2CC1,-4,0,1,12,x,x
COC1C(OC(=O)c2ccc(C)[nH]2)C(O)C(Oc2ccc3c(O)c(NC(=O)c4ccc(O)c(CC=C(C)C)c4)c(=O)oc3c2Cl)OC1(C)C (stereo unspecified),-1,2,81*,-3,-32,31
